High-throughput results from PubChem BioAssay.
This is a sample that favours compounds with a hit; in the whole collection about 3% have one here.
MEKK3 PB1 HTS: modulators of MEKK3-MEK5 PB1 binding, primary screen, biochemical, wildtype MEKK3, multiplex bead flow cytometry, Alexa488-MEK5 | binding response (% of control), % at 10 µM | bead-based flow cytometry, Alexa488-MEK5 binding to MEKK3; actives lie on both sides; 0 = blocked by unlabeled MEK5, 100 = vehicle | actives 1.4% (n = 290,000) | AID 1529, 2009 | Mitogen-activated protein kinase kinase kinase 3 (Homo sapiens), Q99759;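 active = binding response more than 3 SD above or below the average of its plate-row segment, actives on both sides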;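 note: Alexa488 bead fluorescence after subtracting the streptavidin-only scavenger bead signal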
Target sequence (Q99759 whole entry, looked up): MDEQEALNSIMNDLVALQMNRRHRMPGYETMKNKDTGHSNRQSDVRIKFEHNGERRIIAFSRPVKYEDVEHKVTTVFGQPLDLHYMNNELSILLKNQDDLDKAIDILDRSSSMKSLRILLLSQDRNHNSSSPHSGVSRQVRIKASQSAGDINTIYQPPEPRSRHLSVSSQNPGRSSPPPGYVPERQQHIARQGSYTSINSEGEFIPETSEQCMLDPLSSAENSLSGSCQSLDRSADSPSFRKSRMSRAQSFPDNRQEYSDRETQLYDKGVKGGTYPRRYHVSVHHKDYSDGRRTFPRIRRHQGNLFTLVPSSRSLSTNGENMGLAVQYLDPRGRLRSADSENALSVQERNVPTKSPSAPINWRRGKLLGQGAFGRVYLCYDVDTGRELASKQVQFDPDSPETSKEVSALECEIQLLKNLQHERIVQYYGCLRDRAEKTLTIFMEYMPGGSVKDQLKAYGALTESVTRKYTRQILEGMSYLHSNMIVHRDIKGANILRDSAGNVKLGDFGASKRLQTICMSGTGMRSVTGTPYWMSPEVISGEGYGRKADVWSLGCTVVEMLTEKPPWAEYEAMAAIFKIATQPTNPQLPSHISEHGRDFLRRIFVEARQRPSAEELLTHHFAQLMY
MEKK2mut PB1 HTS: MEK5 binding signal on mutant MEKK2 PB1, primary screen, biochemical, multiplex bead flow cytometry, Alexa488-MEK5. Alexa488-MEK5 binding to MEKK2 mutant. percent response, % at 10 µM. actives 0.35% (n = 290,000); in the data active = percent response above about 24%, passing the limit was not always enough
MEKK2 WT-MEK5: modulators of MEK5 binding to wildtype MEKK2, primary screen, biochemical, multiplex bead flow cytometry, Alexa488-MEK5; binding response (% of control), % at 10 µM; actives 1.1% (n = 290,000); Alexa488-MEK5 binding to MEKK2 WT; actives lie on both sides; Mitogen-activated protein kinase kinase kinase 2 (Homo sapiens), Q9Y2U5; in the data active = binding response below about 67% or above about 130%
UCH37 inh: inhibitors of human UCH37 deubiquitinase, primary screen, biochemical, Ub-AMC cleavage, fluorescence; AID 588478, 2011; Ubiquitin carboxyl-terminal hydrolase isozyme L5 (Homo sapiens), Q9Y5K5; actives 0.33% (n = 330,000); inhibition, % (concentration not given with the values); purified proteasome/UCH37;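 active = mean inhibition over replicate wells above about 20%, limit read from the data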;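 note: 0% = compound-free wells with enzyme and 100% = wells lacking proteasome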
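Material: Human UCH37 enzyme supplied as purified proteasome complex | Schedule: 30 min compound-proteasome preincubation then 25 min substrate reaction, room temperature | Detection: AMC fluorescence from Ub-AMC cleavage, excitation 355 nm, emission 460 nm | Benchmarks: Wells without proteasome as full block, compound-free enzyme plus substrate as uninhibited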
UBC13 polyUb: UBC13 polyubiquitin chain formation inhibitors, primary screen, biochemical, TR-FRET, uHTS | Ubiquitin-conjugating enzyme E2 N (Homo sapiens), P61088 | actives 0.47% (n = 330,000) | inhibition, % at 20 µM; in the data active = inhibition above about 45%, passing the limit was not always enough
Apaf-1 inh: inhibitors of human Apaf-1 apoptosome, primary screen, biochemical, DEVD-Rh110 fluorescence, uHTS. Apoptotic protease-activating factor 1 (Homo sapiens), O14727. reconstituted apoptosome caspase-3 activity. inhibition, % at 20 µM. actives 0.71% (n = 330,000); active = inhibition of at least 40% at 20 µM;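 note: plate controls were DMSO wells for no effect and DEVD-CHO caspase inhibitor wells for full effect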
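Material: reconstituted apoptosome with Apaf-1, cytochrome c, caspase-9, procaspase-3, dATP. Technique: Rh110 fluorescence intensity. Buffer or medium: pH 7.5 Hepes buffer with CHAPS, BSA, DTT. Times: 30 min plus 50 min, RT.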
MEKK2wt confirm: modulators of MEK5 binding to wildtype MEKK2, confirmation, biochemical, single concentration, multiplex bead flow cytometry. shares compounds with MEKK3 PB1 HTS. Alexa488-MEK5 binding to MEKK2 WT; actives lie on both sides. binding response (% of control), % at 10 µM. actives 2.4% (n = 5,900); in the data active = binding response below about 16% or above about 210%; inactive = in between
MEKK2mut confirm: mutant MEKK2 PB1-MEK5 binding signal retest – biochemical, single concentration, multiplex bead flow cytometry, confirmation. actives 2% (n = 5,900). shares compounds with MEKK3 PB1 HTS. Alexa488-MEK5 binding to MEKK2 mutant. percent response, % at 10 µM; in the data active = percent response mostly above about 71%, no sharp cut-off; inactive = mostly below about 38%;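 note: higher means compound restores mutant binding toward wildtype level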
MEKK3 confirm: MEKK3 wild-type PB1 binding to MEK5, inhibitors, confirmation, biochemical, bead multiplex flow cytometry, single concentration, wildtype | shares compounds with MEKK3 PB1 HTS | binding response (% of control), % at 10 µM | actives 1.8% (n = 5,900) | AID 1894, 2009 | Alexa488-MEK5 binding to MEKK3; active compounds read low;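 active = binding response below 72% of control, or above a set upper limit, though filed actives all read lower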;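 note: 100% = DMSO only wells and 0% = binding blocked by excess unlabeled MEK5; lower values mean stronger disruption of MEK5 binding to MEKK3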
* marks the source's active call; other numbers are inactive results; . = no result shown; [ ] = remark or other dose.

SMILES	MEKK3 PB1 HTS	MEKK2mut PB1 HTS	MEKK2 WT-MEK5	UCH37 inh	UBC13 polyUb	Apaf-1 inh	MEKK2wt confirm	MEKK2mut confirm	MEKK3 confirm
Cc1ccc2[nH]c(=O)c(CN(Cc3cccnc3)Cc3nnnn3CC3CCCO3)cc2c1 (stereo not given)	135*	32	121	-1	4	-21	106	4	106
CCOc1ccc(CC(=O)N2CCN=C2SCc2ccc([N+](=O)[O-])cc2)cc1	106	0	102	4	-7	2	.	.	.
CCN1CCCC1CNc1ncnc2c1[nH]c1ccc(Cl)cc12 (stereo not given)	101	35*	125	-3	19	22	119	4	90
CCC(=O)NC(C)c1cc(Cl)c2cccnc2c1O (stereo not given)	.	.	.	4	-15	-6	.	.	.
COc1cccc(/C=N/NC(=O)C(=O)Nc2ccccc2OC(F)(F)C(F)F)c1	149*	1	111	.	-6	-7	104	7	104
CCOc1ccccc1NC(=O)CSc1nnc2ccc(-c3cccnc3)nn12	66	-28	74	6	-10	12	.	.	.
CCOC(=O)N1CCN(S(=O)(=O)c2ccc(NC(C)=O)cc2)CC1	102	2	104	4	-13	-1	.	.	.
O=C(NCC1CCCO1)c1csc2c1CCCCC2 (stereo not given)	0.0*[inhibitor]	-39	-4.0*[inhibitor]	0	1	-12	107	9	106
Cc1cccc2sc(N(CCCN(C)C)C(=O)c3nc4ccccc4s3)nc12	67*[inhibitor]	-3	83	-258	25	3	158	42	100
Cc1ccc(OCC(=O)NNC(=S)NC(=O)C2CCCCC2)c(C)c1	102	8	107	2	-4	10	.	.	.
S=c1[nH]nc(CSCCOc2ccc(Cl)cc2Cl)o1	95	-8	91	-3	-6	-12	.	.	.
O=C(NCCc1c[nH]c2ccccc12)/C(=C\c1cccs1)NC(=O)c1ccccc1	41*[inhibitor]	-1	96	3	-6	4	101	1	105
CCOc1cc2c(C#N)c(N(CC)CC)nc(N)c2c(N)n1	100	1	101	-24	-15	29	.	.	.
Cc1c(C)c2ccc(OCC(=O)N3CC[C@@]4(O)CCCC[C@H]4C3)cc2oc1=O	101	-2	96	-145	0	-3	.	.	.
O=C(CN1C(=O)C(=O)c2ccccc21)NC1CCCCC1	48*[inhibitor]	0	98	2	-6	2	101	5	100
CC1=CC(c2ccccc2)n2nc(NC(=O)CCC(=O)O)nc2N1 (stereo not given)	104	6	104	-484	24	-13	.	.	.
O=C(NCc1ccc2c(c1)OCO2)C(C(=O)c1ccccc1)n1cc(Cl)ccc1=O (stereo not given)	132*	1	106	2	1	4	101	-3	102
CCOC(=O)c1c(CSC(=N)N)n(-c2ccc(C)cc2)c2cc(Br)c(OC(C)=O)cc12	102	70*	232*	11	56*	46*	212*	55	108
CC1(C)CC(CC(=O)Nc2ccccc2[N+](=O)[O-])C(=O)O1 (stereo not given)	147*	0	109	7	6	-13	108	2	104
Cc1ccc(S(=O)(=O)c2c(N)n(-c3ccccc3)c3nc4ccccc4nc23)cc1	136*	0	102	.	10	14	94	2	92
N#Cc1ccc(/C=N/NC(=O)c2ccccc2F)cc1	115	47	140*	.	6	-3	101	-1	102
CC(C)(C)c1ccc(NC(=O)COC(=O)c2ccc([N+](=O)[O-])s2)cc1	99	2	115	3	.	.	.	.	.
COc1ccccc1C(=O)N/C(=C\c1ccc(Br)cc1)C(=O)NCCO	129*	6	126	1	-10	7	106	9	106
CN(C)c1cccc(C(=O)NCCCn2ccc3ccccc32)c1	98	-5	97	-21	5	12	.	.	.
O=C(CSc1ccc(-c2ccccc2)nn1)Nc1ccc2c(c1)OCCO2	106	-1	105	0	-1	-2	.	.	.
SMILES	MEKK3 PB1 HTS	MEKK2mut PB1 HTS	MEKK2 WT-MEK5	UCH37 inh	UBC13 polyUb	Apaf-1 inh	MEKK2wt confirm	MEKK2mut confirm	MEKK3 confirm
Cc1ccc(NC(=O)CCCN2C(=O)/C(=C/C=C/c3ccccc3)SC2=S)cc1	85	-3	57	11	-21	19	.	.	.
O=C(NCc1cccnc1)c1ccccc1-c1ccccc1	105	2	104	0	7	-6	.	.	.
Cc1[nH]nc2c1C(Cc1ccccc1)C(C#N)=C(N)O2 (stereo not given)	2.0*[inhibitor]	-26	3.0*[inhibitor]	1	9	-2	101	-1	103
COc1ccc(OC)c(C2C3=C(COC3=O)Nc3cc4c(cc32)OCO4)c1 (stereo not given)	100	4	99	-16	14	15	.	.	.
CC1=C(C(=O)OCCOc2ccccc2)C(c2coc3ccccc3c2=O)C2=C(CCCC2=O)N1 (stereo not given)	69*[inhibitor]	-2	81	-9	-2	-16	103	-4	101
Cc1cc(C(=O)COc2ccc3ccc(=O)oc3c2)c(C)n1Cc1cccs1	142*	0	105	-47	2	13	96	-4	98
Cc1ccc(S(=O)(=O)N2CCCC2C(=O)NCc2ccccc2F)cc1 (stereo not given)	95	-1	99	5	-7	13	.	.	.
